This is a sample that favours compounds with a hit; in the whole collection about 2.6% have one here.
MC4R antag cAMP: MC4R antagonists of cAMP signaling, primary screen, cell-based, TR-FRET, antagonist arm of biased-ligand search | AID 540295, 2011 | MC4R-expressing cells, MTII-stimulated cAMP, LANCE TR-FRET | inhibition, % at 6.5 µM | 360,000 tested, 0.48% active | Melanocortin receptor 4 (Homo sapiens), P32245;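 active means inhibition above its plate's cutoff, the mean of tested wells on that plate plus 3 SD, cut at about 29% in these data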
Target sequence (P32245 whole entry, looked up): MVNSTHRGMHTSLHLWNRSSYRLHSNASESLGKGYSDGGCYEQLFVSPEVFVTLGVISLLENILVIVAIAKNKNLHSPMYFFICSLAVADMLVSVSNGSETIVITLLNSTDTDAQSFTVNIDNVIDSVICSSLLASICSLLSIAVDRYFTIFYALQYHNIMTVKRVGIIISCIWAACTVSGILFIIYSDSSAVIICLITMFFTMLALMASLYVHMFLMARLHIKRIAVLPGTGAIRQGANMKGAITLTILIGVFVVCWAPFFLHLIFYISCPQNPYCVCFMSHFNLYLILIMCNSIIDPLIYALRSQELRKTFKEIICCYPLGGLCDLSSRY
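System: U2OS-MC4R stable cell line; Technique: Eu-cAMP/anti-cAMP TR-FRET, emission 671 nm; Repeats: single well per compound; Also added: Melanotan II; Dosing: one concentration, 6.5 µM nominal; Schedule: 30-min compound, 1-h challenge, 1-h detection, room temperature.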
EP2 modulator: EP2 receptor modulators, cAMP readout, primary screen, cell-based, HTRF cAMP, PGE2 stimulation; Prostaglandin E2 receptor EP2 subtype (Homo sapiens), P43116; EP2-expressing cells, cAMP HTRF FRET, PGE2 co-stimulation; induction, % at 25 µM; 260,000 tested, 0.83% active; AID 940, 2007;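 active means compounds whose cAMP rise, as percent of the full-agonist control response, exceeds 60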;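 further: rat C6 glioma line stably carrying human EP2 under a CMV promoter; the protocol text gives 20 µM as final concentration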
Target sequence (P43116 whole entry, looked up): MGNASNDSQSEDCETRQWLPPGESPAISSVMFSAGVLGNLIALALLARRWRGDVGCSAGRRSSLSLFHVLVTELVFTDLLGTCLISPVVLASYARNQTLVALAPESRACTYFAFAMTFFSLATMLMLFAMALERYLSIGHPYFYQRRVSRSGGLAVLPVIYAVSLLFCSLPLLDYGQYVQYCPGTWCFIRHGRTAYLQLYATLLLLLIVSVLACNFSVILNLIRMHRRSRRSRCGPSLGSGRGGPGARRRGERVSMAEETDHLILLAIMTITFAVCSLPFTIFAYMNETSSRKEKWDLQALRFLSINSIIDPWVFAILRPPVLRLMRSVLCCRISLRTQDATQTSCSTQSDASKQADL
PGE2 EP2 inh: human EP2 receptor antagonists, primary screen, TR-FRET cAMP, C6 glioma cells | Prostaglandin E2 receptor EP2 subtype (Homo sapiens), P43116 | C6 glioma cells expressing human EP2; cells stimulated with saturating PGE2 | inhibition, % at 25 µM | 260,000 tested, 0.52% active | AID 1422, 2008;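 active means percent inhibition above 40 after rounding to a whole number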;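 further: rat C6 glioma host cells with rolipram phosphodiesterase inhibitor present; the protocol text gives 20 µM as final concentration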
T cell HTS: modulators of CD8 T cell-vesicle binding, primary screen, mouse 2C CD8+ T cells, flow cytometry; 2C CD8+ T cell-vesicle binding; active compounds read low; 330,000 tested, 0.068% active; response (vesicle binding), % at 7 µM;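 active means response, share of CD8 T cells binding vesicles, and their 90th percentile fluorescence all below set limits, cut at about 80% in these data, passing the limit was not always enough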;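 further: values below 100% mean blocked vesicle binding to the CD8+ T cells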
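System: murine 2C transgenic CD8+ T lymphocytes; also added: QL9-loaded Drosophila micro-vesicles; times: binding 1.5 h at 37 °C; measured by: flow cytometry, PE anti-B7-1 (FL2) versus Alexa647 anti-CD8 (FL8), PFA-fixed; control set: Peptide-free naked vesicles (low) and QL9 vesicles with 0.7% DMSO vehicle (high)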
Exocytosis inh: LAMP-1 surface exposure blockers, TALL-104 cells – cell-based, flow cytometry, MLPCN library, primary screen; TALL-104 LAMP-1 surface exposure; cells stimulated with thapsigargin and PMA; inhibition, % at 10 µM; 360,000 tested, 0.66% active; AID 651702, 2012;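 active means inhibition above about 55%, limit read from the data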
MC4R barr agon: MC4R agonists recruiting beta-arrestin, primary screen, cell-based, luminescence, agonist arm of biased-ligand search; AID 540308, 2011; activation, % at 8.9 µM; U2OS MC4R beta-arrestin complementation; percent of melanotan II response, DMSO zero; Melanocortin receptor 4 (Homo sapiens), P32245; 360,000 tested, 0.98% active;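 active means activation above a per-plate cutoff, the mean activation of sample wells on that plate plus 3 SD, cut at about 8% in these data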
U2OS cAMP counter: nonselective cAMP signaling inhibitors, parental cells, counter-screen for MC4R biased antagonist project, cell-based, TR-FRET, U2OS, forskolin, triplicate. shares compounds with MC4R antag cAMP. LANCE TR-FRET. inhibition, % at 6.5 µM. 1,600 tested, 26% active;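 active means mean inhibition over triplicates above the low-control well mean plus 3 SD, set per campaign, cut at about 13% in these data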;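 further: signal is single emission at 671 nm which falls as cellular cAMP rises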
MC4R antag conf: MC4R cAMP antagonists, retest, confirmation, cell-based, TR-FRET | shares compounds with MC4R antag cAMP | MC4R-expressing cells, MTII-stimulated cAMP | inhibition, % at 6.5 µM | 1,600 tested, 27% active; in the data active means inhibition above about 29%
Each line names hits and unclear results; the compound was inactive in the other large screens (follow-up assays come after a bar, where shown).

O=c1[nH]c(-c2ccc(O)cc2)nc2scc(-c3cccs3)c12	none
CSc1nc(-c2cccs2)c(C#N)c(=O)[nH]1	MC4R antag cAMP 45 | U2OS cAMP counter 43 | MC4R antag conf 85
O=C1c2ccccc2NC(c2ccccc2Br)N1CCCN1CCOCC1 (stereo not drawn)	MC4R antag cAMP 29 | U2OS cAMP counter inactive | MC4R antag conf inactive
COc1ccc(N2CCN(c3nc4c(C)cccn4c(=O)c3/C=C(\C#N)C(N)=O)CC2)cc1	none (no result: EP2 modulator, PGE2 EP2 inh)
NC(=O)c1cnn(-c2ccc3ccccc3c2)c1N	none
COc1ccc(N2CCN(C(=O)C(=O)c3ccc(F)cc3)CC2)cc1	none (no result: MC4R antag cAMP, EP2 modulator, PGE2 EP2 inh, T cell HTS, MC4R barr agon)
COC(=O)c1cc(S(=O)(=O)n2nc(C)c(Br)c2C)c(Cl)cc1Cl	MC4R antag cAMP 30 | U2OS cAMP counter inactive | MC4R antag conf inactive
CCOc1ccccc1/C=C(\C#N)C(=O)Nc1cccc(C(=O)O)c1	MC4R antag cAMP 38 | U2OS cAMP counter inactive | MC4R antag conf inactive
COC(=O)Cn1c(CN2CCN(c3ccccc3F)CC2)nc2c1c(=O)n(C)c(=O)n2C	none (no result: EP2 modulator, PGE2 EP2 inh, T cell HTS)
CC1CCN(C(=O)Cn2cnc3c(cnn3C(C)(C)C)c2=O)CC1	MC4R antag cAMP 36 | U2OS cAMP counter inactive | MC4R antag conf inactive
Cc1cc(C)c(C#N)c(SCc2[nH]nc3c2C(c2ccc(F)cc2)C(C#N)=C(N)O3)n1 (stereo not drawn)	none
COC(=O)c1ccc(N2NC(=O)/C(=C/c3cc(OC)c(OC)c(OC)c3)C2=O)cc1	MC4R antag cAMP 36 | U2OS cAMP counter inactive | MC4R antag conf inactive
CNC(=O)c1cc(Oc2ccc(NC(=O)Nc3ccc(Cl)c(C(F)(F)F)c3)cc2)ccn1	MC4R antag cAMP 47 (no result: EP2 modulator, PGE2 EP2 inh, Exocytosis inh) | U2OS cAMP counter inactive | MC4R antag conf 40
CCN(CC)C(=O)C(=O)Nc1ccc(Oc2ccccc2)cc1	MC4R antag cAMP 33 | U2OS cAMP counter inactive | MC4R antag conf inactive
Cc1ccccc1OCC(=O)N/N=C/c1ccco1	none
CCOC(=O)C1CCCN(Cc2cccc(Oc3ccccc3)c2)C1 (stereo not drawn)	none (no result: EP2 modulator, PGE2 EP2 inh)
COc1ccc(Nc2cc(C)nc3ncnn23)cc1Cl	none (no result: EP2 modulator, PGE2 EP2 inh)
COC(=O)C1CCN(c2ccc([N+](=O)[O-])cc2[N+](=O)[O-])CC1	none
CC1CC(C)CN(S(=O)(=O)c2ccc(C(=O)N3CC(C)OC(C)C3)cc2)C1 (stereo not drawn)	none (no result: EP2 modulator, PGE2 EP2 inh)
COc1ccc(Nc2oc(-c3ccccc3)nc2C#N)cc1	none
COc1ccccc1NC(=O)CCCCCN1C(=O)c2cccc([N+](=O)[O-])c2C1=O	none (no result: EP2 modulator, PGE2 EP2 inh)
Cc1ccc(S(=O)(=O)NCC(=O)OCC(=O)c2cccs2)cc1	MC4R antag cAMP 38 | U2OS cAMP counter inactive | MC4R antag conf inactive
CCN(CC)S(=O)(=O)c1ccc(NC(=O)CN2C(=O)c3cccc4cccc2c34)cc1	none (no result: MC4R antag cAMP, T cell HTS, Exocytosis inh, MC4R barr agon)
COc1ccc(NC(=O)Nc2ccccc2SC)c(OC)c1	MC4R antag cAMP 33.7 | U2OS cAMP counter inactive | MC4R antag conf inactive
CCOc1ccc(C(=O)NCC(=O)OC2CCOC2=O)cc1OCC (stereo not drawn)	MC4R antag cAMP 32 | U2OS cAMP counter 16 | MC4R antag conf inactive
O=C(Nc1ccn(Cc2ccccc2)n1)c1ccc2c(c1)OCO2	none
O=C(O)Cn1cc(/C=c2/sc3nc4ccccc4n3c2=O)c2ccccc21	none
S=C1NC[C@H](Cc2ccccc2)N1CC1CCN(CCCC2CCCC2)CC1	MC4R antag cAMP 63 (no result: EP2 modulator, PGE2 EP2 inh, T cell HTS) | U2OS cAMP counter inactive | MC4R antag conf inactive
CN(Cc1ccccc1)C(=C(Cl)Cl)/C(=C1/NCCN1C)[N+](=O)[O-]	MC4R antag cAMP 39.2 | U2OS cAMP counter inactive | MC4R antag conf inactive
CCCSc1nc2sc3c(c2c(=O)n1CC)CC(C)(C)OC3	none
O=C(Cc1cccc2ccccc12)N/N=C1\CCCc2ccccc21	none
Cc1ccc(-n2c(Cl)c(Cl)nc(Cl)c2=O)cc1	MC4R antag cAMP 46 | U2OS cAMP counter 57 | MC4R antag conf 55
CCOc1ccc(-n2c(N)c(C(=O)NCc3ccco3)c3nc4ccccc4nc32)cc1	none
CNC(=O)NC(=O)C(C)OC(=O)c1c2c(nc3ccccc13)/C(=C/c1cccs1)CC2 (stereo not drawn)	MC4R antag cAMP 30 | U2OS cAMP counter inactive | MC4R antag conf inactive
COC(=O)c1c(NC(=O)CC2SCC(C(=O)OC)NC2=O)sc2c1CCCC2 (stereo not drawn)	MC4R antag cAMP 29.2 | U2OS cAMP counter inactive | MC4R antag conf 31.6
Cc1nn(-c2cccc(Cl)c2)c2nc(-c3ccncc3)cc(C(=O)N3CCOCC3)c12	MC4R antag cAMP 34 | U2OS cAMP counter inactive | MC4R antag conf inactive
CCOC(=O)c1ccc(NC(=O)CSCC(=O)OCC(=O)c2ccccc2)cc1	MC4R antag cAMP 36 | U2OS cAMP counter inactive | MC4R antag conf inactive
CCN(CC)c1cc(C)c2cc(NC(=O)c3ccccc3OC)ccc2n1	none
Cc1nc(-c2ccccc2)cc(N2CCCC2)n1	none
COC(=O)C(Cc1ccccc1)NC(=O)CC(C)CC(=O)Nc1ccc(OC)cc1OC (stereo not drawn)	MC4R antag cAMP 34.7 (no result: EP2 modulator, PGE2 EP2 inh) | U2OS cAMP counter inactive | MC4R antag conf inactive
CC(C)Cn1c(CN2CCN(c3ccccc3F)CC2)nc2c1c(=O)[nH]c(=O)n2C	MC4R antag cAMP 29 | U2OS cAMP counter inactive | MC4R antag conf inactive
CCOc1cc(/C=C2\SC(=Nc3ccccc3)N(c3ccccc3)C2=O)ccc1OCC(=O)O	none
Oc1ccc(C(c2nnnn2CCc2ccccc2)N2CCN(c3nc4ccccc4s3)CC2)cc1 (stereo not drawn)	MC4R antag cAMP 31 | U2OS cAMP counter inactive | MC4R antag conf inactive
COc1ccccc1CC(C)NC(=O)c1cc(-c2ccccn2)n[nH]1 (stereo not drawn)	none (no result: MC4R antag cAMP, T cell HTS, Exocytosis inh, MC4R barr agon)
CC1CCCN(C(c2cc3cc4c(cc3[nH]c2=O)OCO4)c2nnnn2C2CCCC2)C1 (stereo not drawn)	none (no result: MC4R antag cAMP, T cell HTS, Exocytosis inh, MC4R barr agon)
COc1ccc(S(=O)Cc2ccc(C(=O)N3CCN(C(=O)c4ccco4)CC3)o2)cc1 (stereo not drawn)	none (no result: EP2 modulator, PGE2 EP2 inh)
